The subject of test [1] is Staphylococcus aureus. The test is described as follows: Antibacterial activity against Staphylococcus aureus ATCC 6538 P at below 625 ug/mL after 24 hrs by broth microdilution method. It counts as functional, organism-based. The method, boiled down:
(§1)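 Broth microdilution in LAPTg medium (pH 6.8). Inoculum set to 0.5 McFarland (10⁸ CFU/mL), then diluted to 10⁵ CFU/mL and confirmed by plate counts. Added to 0.1 mL broth containing compound over 5000 to 156.2 µg/mL, with DMSO as solvent. Incubated 24 h at 37 °C. MIC taken as the lowest concentration with no visible growth.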
A general note: Broth dilution looks for growth in wells or tubes with falling amounts of substance.

Test [2] concerns Staphylococcus aureus. Briefly: Antibacterial activity against Staphylococcus aureus F7 at below 625 ug/mL after 24 hrs by broth microdilution method. It counts as functional, organism-based. The method, boiled down: as §1

Activity calls are given as the source filed them. The calls are words filed in the database; no cut-off is given here.

As to `CC1(C)CC2=C(C(=O)O[C@]2(C)O)[C@]2(C)C[C@@H]2C1`, the outcome in test [1] and in test [2] was inactive.
With `C[C@H]1C(=O)C=C2[C@H]1CC(C)(C)C[C@H]1C[C@@]21C`, the outcome in test [1] and in test [2] was inactive.
As to `Cc1oc(=O)cc2c1CC(C)(C)C[C@H]1C[C@@]21C`, the result in test [1] and in test [2] was inactive.
With `CC1(C)S[C@@H]2[C@H](NC(=O)Cc3ccccc3)C(=O)N2[C@H]1C(=O)O`, the outcome in test [1] and in test [2] was Active.
On to `COC(=O)CC1=C(C(C)=O)CC(C)(C)C[C@H]2C[C@@]12C`, for which the result in test [1] and in test [2] was inactive.
As to `CC1(C)C[C@H]2C[C@@]2(C)C2=CC(=O)[C@@](C)(O)[C@@H]2C1`, the outcome in test [1] and in test [2] was inactive.
Take `CC1(C)C=C2C(=CC(=O)[C@@]2(C)O)[C@]2(C)C[C@@H]2C1`: the outcome in test [1] and in test [2] was inactive.
Consider `CC1(C)C[C@H]2C[C@@]2(C)C2=CC(=O)[C@@]3(C)O[C@@]23C1`, for which the result in test [1] and in test [2] was inactive.
On to `C[C@@H]1OC(=O)C2=C1CC(C)(C)C[C@H]1C[C@@]21C`, for which the outcome in test [1] and in test [2] was inactive.

The record behind these values is ChEMBL document CHEMBL1146456, “Africane-type sesquiterpenoids from the Argentine liverwort Porella swartziana and their antibacterial activity” (J Nat Prod, 2004).
